The values below come from ChEMBL document CHEMBL1641364, “Synthesis of truncated analogues of the iNKT cell agonist, α-galactosyl ceramide (KRN7000), and their biological evaluation” (Bioorg Med Chem, 2011).

The source made the active and inactive calls. The calls are words filed in the database; no cut-off is given here.

Type in all cases: cell-based
Test [1] addresses T1, Antigen-presenting glycoprotein CD1d (Homo sapiens) (UniProt P15813).
T1 sequence (whole entry): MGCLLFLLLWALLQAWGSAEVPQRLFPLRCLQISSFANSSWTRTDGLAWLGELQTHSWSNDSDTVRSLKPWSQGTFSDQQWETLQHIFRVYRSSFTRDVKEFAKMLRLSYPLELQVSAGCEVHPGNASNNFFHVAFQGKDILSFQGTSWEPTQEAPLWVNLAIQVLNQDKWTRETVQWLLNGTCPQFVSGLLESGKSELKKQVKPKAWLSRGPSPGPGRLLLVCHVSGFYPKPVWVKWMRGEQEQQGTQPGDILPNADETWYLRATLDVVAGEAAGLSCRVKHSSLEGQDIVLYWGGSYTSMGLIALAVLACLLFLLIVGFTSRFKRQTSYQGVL
Description: Binding affinity to C1R-hCD1d expressed in human B cells assessed as change in IFN-gamma/IL4 ratio in human iNKT cells upto 100 ng/ml after 36 hrs by ELISA. A digest of the protocol: (§1)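 C1R cells expressing human CD1d were pulsed with lipid at a range of concentrations. 5 × 10⁴ pulsed targets were co-cultured with 2 × 10⁴ human iNKT line cells at 37 °C for 36 h. IFN-γ and IL-4 in the harvested supernatants were quantified by ELISA, and IFN-γ/IL-4 and IL-4/IFN-γ ratios were derived from these values.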

For test [2], the target named is T1, Antigen-presenting glycoprotein CD1d (Homo sapiens). Description: Binding affinity to C1R-hCD1d expressed in human B cells assessed as increase in IFN-gamma/IL4 ratio in mouse iNKT cells upto 100 ng/ml after 36 hrs by ELISA.
Test [3] has the same target. Description: Binding affinity to C1R-hCD1d expressed in human B cells assessed as increase in Th1 cytokine release in mouse iNKT cells upto 100 ng/ml after 36 hrs by ELISA.
Test [4] has the same target. Kind of test: Binding affinity to C1R-hCD1d expressed in human B cells assessed as increase in Th2 cytokine release in mouse iNKT cells upto 100 ng/ml after 36 hrs by ELISA.
For test [5] the target is unchanged. Description: Binding affinity to C1R-hCD1d expressed in human B cells assessed as activation of IFN-gamma release in human iNKT cells upto 100 ng/ml after 36 hrs by ELISA. A digest of the protocol: as §1
For test [6] the target is unchanged. Description: Binding affinity to C1R-hCD1d expressed in human B cells assessed as activation of IL-4 release in human iNKT cells upto 100 ng/ml after 36 hrs by ELISA. The method, boiled down:
as §1

Regarding `CCCCC/C=C\C/C=C\CCCCCCCCCC(=O)N[C@@H](CO[C@H]1O[C@H](CO)[C@H](O)[C@H](O)[C@H]1O)[C@H](O)[C@H](O)CCCCCCCCCCCCCC`, the result in test [1] was inactive. Further, the outcome in test [2], in test [3] and in test [4] was Active.

`CCCCCCCCCCCCCCCCCCCCCCCCCC(=O)N[C@@H](CO[C@H]1O[C@H](CO)[C@H](O)[C@H](O)[C@H]1O)[C@H](O)[C@H](O)CCCCCCCCCCC`: in test [1], the outcome was inactive. For the same compound, the result in test [5], in test [6], in test [2], in test [3] and in test [4] was Active.

For `CCCCCCCCCCCCCCCCCCCCCCCCCC(=O)N[C@@H](CO[C@H]1O[C@H](CO)[C@H](O)[C@H](O)[C@H]1O)[C@H](O)[C@H](O)CCCCC`, the outcome in test [1] was inactive. For the same compound, the result in test [5], in test [6], in test [2], in test [3] and in test [4] was Active.

On to `CCCCCCCCCCCCCCCCCCCCCCCCCC(=O)N[C@@H](CO[C@H]1O[C@H](CO)[C@H](O)[C@H](O)[C@H]1O)[C@H](O)[C@H](O)CCCCCCCCCCCCCC`, for which the result in test [1] was inactive. The result in test [5], in test [6], in test [2] and in test [3] was Active.

For the compound `CCCCCCCCCCCCCCCCCCCCCCCCCC(=O)N[C@@H](CO[C@H]1O[C@H](CO)[C@H](O)[C@H](O)[C@H]1O)[C@H](O)[C@H](O)CCCCCCCC`, in test [1], the outcome was inactive. Besides, the outcome in test [5], in test [6], in test [2], in test [3] and in test [4] was Active.
